Test results from ChEMBL document CHEMBL4689842, “EUbOPEN Chemogenomics Library wave 1” (2021).

System: Fibroblast
Assay: Multiplex assay against human fibroblast
Assay type: toxicity, cell-based
Outline: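 Per cents of healthy-nucleus cells form the tubulin, mitochondrial-mass and membrane-permeability phenotype values. Live cells were stained at seeding with Hoechst33342, BioTracker Green Microtubule Cytoskeleton Dye, MitoTracker Red and Annexin V Alexa Fluor 680. After compound addition they were imaged on a CQ1 microscope at 37°C and 5% CO2, and CellPathfinder machine-learning gating split them into Hoechst high-intensity objects or normal cells, normal cells into healthy, pyknosed or fragmented nuclei, and pyknosed cells into mitotic or apoptotic.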

[1] = 12 h, 1 µM, compound concentration 1 uM, replicate 1
[2] = 12 h, 1 µM, compound concentration 1 uM, replicate 2
[3] = 12 h, 10 µM, compound concentration 10 uM, replicate 1
[4] = 12 h, 10 µM, compound concentration 10 uM, replicate 2
[5] = 24 h, 1 µM, compound concentration 1 uM, replicate 1
[6] = 24 h, 1 µM, compound concentration 1 uM, replicate 2
[7] = 24 h, 10 µM, compound concentration 10 uM, replicate 1
[8] = 24 h, 10 µM, compound concentration 10 uM, replicate 2
[9] = 48 h, 1 µM, compound concentration 1 uM, replicate 1
[10] = 48 h, 1 µM, compound concentration 1 uM, replicate 2
[11] = 48 h, 10 µM, compound concentration 10 uM, replicate 1
[12] = 48 h, 10 µM, compound concentration 10 uM, replicate 2

CC(Cc1ccc(O)c(O)c1)C(C)Cc1ccc(O)c(O)c1 (stereo not drawn) [NORDIHYDROGUAIARETIC ACID]
Population Apoptotic (%) [1]: 66%
Population Fragmented Nuclei (%) [1]: 19%
Population Healthy Nuclei (%) [1]: 50%
Population Hoechst High Intensity Objects (%) [1]: 5%
Population Membrane Permeable-Phenotype (%) [1]: 19%
Population Mitochondria Different-Phenotype (%) [1]: 4%
Population Mitotic Cells (%) [1]: 33%
Population Normal (%) [1]: 94%
Population Pyknosed Nuclei (%) [1]: 29%
Population Tubulin-Different-Phenotype (%) [1]: 19%
Total Cell Count [1]: 170
Population Apoptotic (%) [2]: 0%
Population Fragmented Nuclei (%) [2]: 3%
Population Healthy Nuclei (%) [2]: 93%
Population Hoechst High Intensity Objects (%) [2]: 15%
Population Membrane Permeable-Phenotype (%) [2]: 0%
Population Mitochondria Different-Phenotype (%) [2]: 1%
Population Mitotic Cells (%) [2]: 100%
Population Normal (%) [2]: 84%
Population Pyknosed Nuclei (%) [2]: 3%
Population Tubulin-Different-Phenotype (%) [2]: 25%
Population Apoptotic (%) [3]: 87%
Population Fragmented Nuclei (%) [3]: 19%
Population Healthy Nuclei (%) [3]: 46%
Population Hoechst High Intensity Objects (%) [3]: 14%
Population Membrane Permeable-Phenotype (%) [3]: 18%
Population Mitochondria Different-Phenotype (%) [3]: 6%
Population Mitotic Cells (%) [3]: 12%
Population Normal (%) [3]: 85%
Population Pyknosed Nuclei (%) [3]: 33%
Population Tubulin-Different-Phenotype (%) [3]: 13%
Population Apoptotic (%) [4]: 0%
Population Fragmented Nuclei (%) [4]: 2%
Population Healthy Nuclei (%) [4]: 91%
Population Hoechst High Intensity Objects (%) [4]: 6%
Population Membrane Permeable-Phenotype (%) [4]: 2%
Population Mitochondria Different-Phenotype (%) [4]: 10%
Population Mitotic Cells (%) [4]: 100%
Population Normal (%) [4]: 93%
Population Pyknosed Nuclei (%) [4]: 5%
Population Tubulin-Different-Phenotype (%) [4]: 38%
Total Cell Count [4]: 70
Population Apoptotic (%) [5]: 50%
Population Fragmented Nuclei (%) [5]: 20%
Population Healthy Nuclei (%) [5]: 63%
Population Hoechst High Intensity Objects (%) [5]: 6%
Population Membrane Permeable-Phenotype (%) [5]: 22%
Population Mitochondria Different-Phenotype (%) [5]: 3%
Population Mitotic Cells (%) [5]: 50%
Population Normal (%) [5]: 93%
Population Pyknosed Nuclei (%) [5]: 16%
Population Tubulin-Different-Phenotype (%) [5]: 25%
Total Cell Count [5]: 165
Population Apoptotic (%) [6]: 0%
Population Fragmented Nuclei (%) [6]: 2%
Population Healthy Nuclei (%) [6]: 94%
Population Hoechst High Intensity Objects (%) [6]: 7%
Population Membrane Permeable-Phenotype (%) [6]: 0%
Population Mitochondria Different-Phenotype (%) [6]: 8%
Population Mitotic Cells (%) [6]: 100%
Population Normal (%) [6]: 92%
Population Pyknosed Nuclei (%) [6]: 2%
Population Tubulin-Different-Phenotype (%) [6]: 23%
Population Apoptotic (%) [7]: 87%
Population Fragmented Nuclei (%) [7]: 18%
Population Healthy Nuclei (%) [7]: 62%
Population Hoechst High Intensity Objects (%) [7]: 17%
Population Membrane Permeable-Phenotype (%) [7]: 7%
Population Mitochondria Different-Phenotype (%) [7]: 5%
Population Mitotic Cells (%) [7]: 12%
Population Normal (%) [7]: 82%
Population Pyknosed Nuclei (%) [7]: 19%
Population Tubulin-Different-Phenotype (%) [7]: 7%
Population Apoptotic (%) [8]: 16%
Population Fragmented Nuclei (%) [8]: 2%
Population Healthy Nuclei (%) [8]: 90%
Population Hoechst High Intensity Objects (%) [8]: 5%
Population Membrane Permeable-Phenotype (%) [8]: 1%
Population Mitochondria Different-Phenotype (%) [8]: 9%
Population Mitotic Cells (%) [8]: 83%
Population Normal (%) [8]: 94%
Population Pyknosed Nuclei (%) [8]: 7%
Population Tubulin-Different-Phenotype (%) [8]: 61%
Population Apoptotic (%) [9]: 60%
Population Fragmented Nuclei (%) [9]: 20%
Population Healthy Nuclei (%) [9]: 75%
Population Hoechst High Intensity Objects (%) [9]: 8%
Population Membrane Permeable-Phenotype (%) [9]: 25%
Population Mitochondria Different-Phenotype (%) [9]: 0%
Population Mitotic Cells (%) [9]: 40%
Population Normal (%) [9]: 91%
Population Pyknosed Nuclei (%) [9]: 3%
Population Tubulin-Different-Phenotype (%) [9]: 16%
Total Cell Count [9]: 162
Population Apoptotic (%) [10]: 66%
Population Fragmented Nuclei (%) [10]: 25%
Population Healthy Nuclei (%) [10]: 70%
Population Hoechst High Intensity Objects (%) [10]: 20%
Population Membrane Permeable-Phenotype (%) [10]: 17%
Population Mitotic Cells (%) [10]: 33%
Population Normal (%) [10]: 80%
Population Pyknosed Nuclei (%) [10]: 4%
Population Tubulin-Different-Phenotype (%) [10]: 21%
Total Cell Count [10]: 90
Population Apoptotic (%) [11]: 92%
Population Fragmented Nuclei (%) [11]: 33%
Population Healthy Nuclei (%) [11]: 52%
Population Hoechst High Intensity Objects (%) [11]: 15%
Population Membrane Permeable-Phenotype (%) [11]: 6%
Population Mitotic Cells (%) [11]: 7%
Population Normal (%) [11]: 84%
Population Pyknosed Nuclei (%) [11]: 14%
Population Tubulin-Different-Phenotype (%) [11]: 0%
Population Apoptotic (%) [12]: 100%
Population Fragmented Nuclei (%) [12]: 20%
Population Healthy Nuclei (%) [12]: 77%
Population Hoechst High Intensity Objects (%) [12]: 11%
Population Membrane Permeable-Phenotype (%) [12]: 9%
Population Mitochondria Different-Phenotype (%) [12]: 0%
Population Mitotic Cells (%) [12]: 0%
Population Normal (%) [12]: 88%
Population Pyknosed Nuclei (%) [12]: 1%
Population Tubulin-Different-Phenotype (%) [12]: 2%
